Results as given in ChEMBL document CHEMBL1129428 (J Med Chem, 1996).

Assays:
Rattus norvegicus [1] = assay: Compound was tested for anticonvulsant activity after Oral Administration into rat by using MES screen test after 2 hr dose 12.5 mg/kg; assay type: functional
Rattus norvegicus [2] = assay: Anticonvulsant activity after oral administration into rats; assay type: functional; set-up: concentration or dose not given beside the values
Mus musculus [3] = assay: Compound was tested for toxicity after intraperitoneal injection into mice by using toxicity screen test after 4 hr; assay type: organism-based; conditions: in vivo, ip
Summary of the method: (§1)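 Mice injected intraperitoneally at 30, 100 and 300 mg/kg and examined 0.5 and 4 h afterwards. Each entry is the minimum dose giving activity (MES protection, scPTZ protection, or rotorod failure for neurotoxicity) in half or more of the mice. Activity is called absent if nothing occurs at 300 mg/kg.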

Mus musculus [4] = assay: Anticonvulsant activity after intraperitoneal injection into mice by using MES screen test after 0.5 hr; assay type: functional
Mus musculus [5] = assay: Anticonvulsant activity after intraperitoneal injection into mice by using scPTZ screen after 0.5 hr; assay type: functional
Rattus norvegicus [6] = assay: Compound was tested for anticonvulsant activity after Oral Administration into Rats by using MES screen test after 4h,dose 12.5 mg/kg; number of rats out of four which were protected; assay type: functional
Summary of the method: (§2)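 Rats received the compound orally. […] Rats were tested in the MES screen at 0.25, 0.5, 1, 2 and 4 h. Each value is the number of rats protected out of 4. The test followed NINDS procedures.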

Mus musculus [7] = assay: Toxicity after intraperitoneal injection into mice by using toxicity screen test after 0.5 hr; assay type: organism-based; conditions: in vivo, ip; summary of the method: as §1
Rattus norvegicus [8] = assay: Compound was tested for anticonvulsant activity after Oral Administration into Rats by using MES screen test after 1h,dose 12.5 mg/kg; number of rats out of four which were protected; assay type: functional; summary of the method: as §2
Mus musculus [9] = assay: Anticonvulsant activity after intraperitoneal injection into mice measured in a maximal electroshock scree (MES) screen; assay type: functional
Rattus norvegicus [10] = assay: Compound was tested for anticonvulsant activity after Oral Administration into Rats by using MES screen test after 0.25h,dose 12.5 mg/kg; No activity was demonstarted; assay type: functional, organism-based; set-up: dose 12.5 mg/kg; summary of the method: as §2
Rattus norvegicus [11] = assay: Compound was tested for anticonvulsant activity after Oral Administration into Rats by using MES screen test after 0.5h,dose 12.50 mg/kg; number of rats out of four which were protected; assay type: functional; conditions: dose 12.5 mg/kg; summary of the method: as §2
[12] = Compound was tested for toxicity after intraperitoneal injection into mice by using neurotoxicity screen test after 1 hr; assay type: organism-based; conditions: mouse, in vivo, ip
Summary of the method: (§3)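 Quantitative intraperitoneal mouse testing in the MES, scPTZ or rotorod neurotoxicity screens at the peak time given for each compound (0.25–2 h). ED50 or TD50 reported in mg/kg with 95% CI and slope (SE).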

[13] = Compound was tested for toxicity after oral administration in rat by using neurotoxicity screen test after 2 hr; assay type: organism-based; conditions: in vivo
Summary of the method: (§4)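 Rat neurotoxicity after oral dosing, observed at 0.25, 0.5, 1, 2, 4, 6, 8 and 24 h (8 h omitted for one compound).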

Rattus norvegicus [14] = assay: Compound was tested for anticonvulsant activity after Oral Administration into Rats by using MES screen test after 4h,dose 12.50 mg/kg; number of rats out of four which were protected; assay type: functional; conditions: dose 12.5 mg/kg; summary of the method: as §2
Mus musculus [15] = assay: Compound was tested for anticonvulsant activity after intraperitoneal injection into mice by using MES screen test after 2 hr; assay type: functional; conditions: ip; summary of the method: as §3
Rattus norvegicus [16] = assay: Compound was tested for anticonvulsant activity after Oral Administration into Rats by using MES screen test after 2h,dose 12.50 mg/kg; number of rats out of four which were protected; assay type: functional; conditions: dose 12.5 mg/kg; summary of the method: as §2
Mus musculus [17] = assay: Compound was tested for anticonvulsant activity after intraperitoneal injection into mice by using scPTZ screen test after 2 hr; assay type: functional; conditions: ip; summary of the method: as §3
Rattus norvegicus [18] = assay: Compound was tested for anticonvulsant activity after Oral Administration into Rats by using MES screen test after 1h,dose 12.50 mg/kg; number of rats out of four which were protected; assay type: functional; conditions: dose 12.5 mg/kg; summary of the method: as §2
Rattus norvegicus [19] = assay: Compound was tested for anticonvulsant activity after Oral Administration into rat by using MES screen test after 4 hr; assay type: functional
Summary of the method: (§5)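 Rats dosed orally, typically at 50 mg/kg first, then mostly 12.5 mg/kg (some compounds at 30 mg/kg), and tested by maximal electroshock. Four rats per compound, scored at 0.25, 0.5, 1, 2 and 4 h as the number of rats protected out of 4.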

Rattus norvegicus [20] = assay: Compound was tested for anticonvulsant activity after Oral Administration into Rats by using MES screen test after 0.25h,dose 12.50 mg/kg; number of rats out of four which were protected; assay type: functional; conditions: dose 12.5 mg/kg; summary of the method: as §2
Mus musculus [21] = assay: Anticonvulsant activity after intraperitoneal injection into mice by using toxicity screen test after 0.5 hr; assay type: organism-based; conditions: in vivo, ip
[22] = Compound was tested for toxicity after intraperitoneal injection into mice by using neurotoxicity screen test after 0.25 hr; conditions: mouse, in vivo, ip
Mus musculus [23] = assay: Compound was tested for anticonvulsant activity after intraperitoneal injection into mice by using scPTZ screen test after 0.25 hr; assay type: functional; conditions: ip; summary of the method: as §3
Mus musculus [24] = assay: Anticonvulsant activity after intraperitoneal injection into mice by using MES screen test after 0.25 hr; assay type: functional
[25] = Compound was tested for toxicity after oral administration in rat by using neurotoxicity screen test after 0.5 hr; conditions: in vivo
Mus musculus [26] = assay: Anticonvulsant activity after intraperitoneal injection into mice by using scPTZ screen test after 4 hr; assay type: functional
Rattus norvegicus [27] = assay: Compound was tested for anticonvulsant activity after Oral Administration into Rats by using MES screen test after 0.5h,dose 12.5 mg/kg; No activity was demonstarted; assay type: functional, organism-based; set-up: dose 12.5 mg/kg; summary of the method: as §2
[28] = Compound was tested for toxicity after oral administration in rat by using neurotoxicity screen test after 0.25-24 hr; assay type: organism-based; conditions: in vivo; summary of the method: as §4
Rattus norvegicus [29] = assay: Compound was tested for anticonvulsant activity after Oral Administration into Rats by using MES screen test after 2h,dose 12.5 mg/kg; number of rats out of four which were protected; assay type: functional; summary of the method: as §2
Rattus norvegicus [30] = assay: Compound was tested for anticonvulsant activity after Oral Administration into rat by using MES screen test after 2 hr; assay type: functional; summary of the method: as §5
Mus musculus [31] = assay: Compound was tested for anticonvulsant activity after intraperitoneal injection into mice by using scPTZ screen test after 1 hr; assay type: functional; conditions: ip; summary of the method: as §3
[32] = Compound was tested for toxicity after intraperitoneal injection into mice by using neurotoxicity screen test after 4 hr; assay type: organism-based; conditions: mouse, in vivo, ip; summary of the method: as §1
Mus musculus [33] = assay: Compound was tested for anticonvulsant activity after intraperitoneal injection into mice by using MES screen test at 1 hr; assay type: functional; conditions: ip; summary of the method: as §3
Rattus norvegicus [34] = assay: Compound was tested for anticonvulsant activity after Oral Administration into rat by using MES screen test after 6 hr; assay type: functional
Summary of the method: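 Oral dosing in rats, maximal electroshock challenge, with ED50, 95% CI, slope and SE determined at the time listed for each compound (0.25 to 6 h range).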

[35] = Compound was tested for toxicity after intraperitoneal injection into mice by using neurotoxicity screen test after 2 hr; assay type: organism-based; conditions: mouse, in vivo, ip; summary of the method: as §3
[36] = Protection index = TD50/ED50 (MES); conditions: mouse, in vivo; read-out: PI
Rattus norvegicus [37] = assay: Compound was tested for anticonvulsant activity after Oral Administration into Rats by using MES screen test after 2h.,dose 12.5 mg/kg; number of rats out of four which were protected; assay type: functional; summary of the method: as §2
Rattus norvegicus [38] = assay: Compound was tested for anticonvulsant activity after Oral Administration into Rats by using MES screen test after 4h,dose 12.5 mg/kg; No activity was demonstarted; assay type: functional, organism-based; set-up: dose 12.5 mg/kg; summary of the method: as §2

Row | SMILES | Activity (Rattus norvegicus [2]) | Dose (Mus musculus [3]) [mg/kg] | Dose (Mus musculus [4]) [mg/kg] | Dose (Mus musculus [5]) [mg/kg] | Activity (Rattus norvegicus [6]) | Dose (Mus musculus [7]) [mg/kg] | Activity (Rattus norvegicus [8]) | Dose (Mus musculus [9]) [mg/kg] | Activity (Rattus norvegicus [10]) | ED50 (Mus musculus [15]) [mg/kg] | ED50 (Mus musculus [17]) [mg/kg] | Dose (Mus musculus [26]) [mg/kg] | Activity (Rattus norvegicus [27]) | Activity (Rattus norvegicus [29]) | further results
1 | NC(=O)N/N=C/c1ccc(Oc2cc(F)ccc2F)cc1 | 1 | 300 | 100 | 100 | 1 | 300 | 1 | 300 | No activity | – | – | – | – | – | ED50 (Rattus norvegicus [1]): 11.4 mg/kg
2 | NC(=O)N/N=C/c1ccc(Oc2ccc(Cl)cc2F)cc1 | – | 30 | 30 | – | – | – | – | 30 | – | 3.31 | > 45 | – | – | – | Activity (Rattus norvegicus [11]): 4; TD50 at 1 h [12]: 36.3 mg/kg; TD50 at 2 h [13]: > 90 mg/kg; Activity (Rattus norvegicus [14]): 4; Activity (Rattus norvegicus [16]): 4; Activity (Rattus norvegicus [18]): 4; ED50 (Rattus norvegicus [19]): 1.13 mg/kg; Activity (Rattus norvegicus [20]): 2; Dose (Mus musculus [21]): 100 mg/kg
3 | CCCC(CCC)C(=O)O [VALPROIC ACID] | – | – | – | 300 | – | – | – | – | – | – | – | – | – | – | TD50 at 0.25 h [22]: 483 mg/kg; ED50 (Mus musculus [23]): 209 mg/kg; ED50 (Mus musculus [24]): 287 mg/kg; TD50 at 0.5 h [25]: 859 mg/kg
4 | Cc1ccc(Sc2ccc(/C=N/NC(N)=O)cc2)cc1 | – | 100 | 30 | 100 | 4 | 300 | 4 | 30 | No activity | – | – | 100 | No activity | 4 | TD50 [28]: > 500 mg/kg; ED50 (Rattus norvegicus [30]): 3.65 mg/kg; ED50 (Mus musculus [31]): > 300 mg/kg; TD50 at 4 h [32]: 197 mg/kg; ED50 (Mus musculus [33]): 9.46 mg/kg
5 | CCc1ccc(Oc2ccc(/C=N/NC(N)=O)cc2)cc1 | 2 | 100 | 30 | 300 | 4 | 300 | 4 | 30 | No activity | 10.3 | > 100 | – | – | 4 | ED50 (Rattus norvegicus [34]): 6.48 mg/kg; TD50 at 2 h [35]: 34 mg/kg; selectivity ratio [36]: 3.32
6 | NC(=O)N/N=C\c1ccc(OCc2ccccc2)cc1 | – | – | 300 | – | – | – | 1 | 300 | No activity | – | – | 100 | No activity | – | Activity (Rattus norvegicus [37]): 1; Activity (Rattus norvegicus [38]): No activity
